What was measured:
Format in all cases: functional
[1] = tested on: Mus musculus; test: Effective dose to produce anticonvulsant activity using maximal electroshock assay (MES) evaluated in mice after oral administration
Procedure, shortened: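 Mice given oral doses as a suspension in 5% acacia/water. Corneal electroshock (40 mA, 0.1 s, ac). Retest at the time of peak effect with at least four doses, 12 mice per dose. ED50 is for prevention of tonic-extensor convulsions, by Litchfield–Wilcoxon with 95% confidence limits.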

[2] = tested on: Mus musculus; test: Time to peak anticonvulsant effect (TPE) evaluated in mice after oral administration
Procedure, shortened: (§1)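 Three groups of mice given a range of oral doses in 5% acacia/water. Challenged by corneal MES (40 mA, 0.1 s, ac) at 0.5, 1, 2, 3 and 4 h posttreatment. Time of peak protection against seizures recorded.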

[3] = tested on: Mus musculus; test: Anticonvulsant activity using hexobarbital-induced (100 mg/kg dose was administered intraperitoneally) sleeping time assay evaluated in mice
Procedure, shortened: (§2)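 Groups of 10 fasted mice dosed orally with test compound in 5% acacia/water; at the previously determined time of peak effect, hexobarbital given ip, solubilized with stoichiometric NaOH. Duration of loss of righting reflex monitored. Mean ± SEM for 10 animals, compared against vehicle controls.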

[4] = tested on: Mus musculus; test: Effective dose to produce anticonvulsant activity using horizontal screen test (HS) evaluated in mice after oral administration
Procedure, shortened: (§3)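 Fasted male CF1 mice (20–25 g), oral suspension in 5% acacia/water. Each mouse placed on a screen, rod rotated 180°, and return to the top within 1 min scored. Peak time found at 0.5–4 h. Retest at that time with at least four doses, 12 mice per dose. ED50 by Litchfield–Wilcoxon with 95% confidence limits.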

[5] = tested on: Mus musculus; test: Anticonvulsant activity using hexobarbital-induced (100 mg/kg dose was administered intraperitoneally)sleeping time assay evaluated in mice; procedure, shortened: as §2
[6] = tested on: Mus musculus; test: Time to peak anticonvulsant effect (TPE) was determined in mice after oral administration; procedure, shortened: as §1
[7] = tested on: Mus musculus; test: Anticonvulsant activity using hexobarbital-induced (100 mg/kg dose was administered intraperitoneally) sleeping time assay evaluated in mice after oral administration; procedure, shortened: as §2
[8] = tested on: Mus musculus; test: Effective dpse to produce anticonvulsant activity using horizontal screen test (HS) evaluated in mice after oral administration; procedure, shortened: as §3

SMILES	ED50 [1]	TPE [2]	Hexobarb ST [3]	ED50 [4]	Hexobarb ST [5]	TPE [6]	Hexobarb ST [7]	ED50 [8]
c1ccc(OCCn2ccnc2)cc1	130 mg/kg	4 h	434.2 min	> 280 mg/kg	–	–	–	–
Cl.c1ccc(-c2ccccc2OCCCn2ccnc2)cc1	21.3 mg/kg	1 h	126.7 min	> 280 mg/kg	–	–	–	–
Cl.c1ccc(-c2ccc(OCCn3ccnc3)cc2)cc1	44 mg/kg	2 h	–	> 400 mg/kg	697.5 min	–	–	–
Cl.c1ccc(-c2ccccc2OCCCCn2ccnc2)cc1	29.8 mg/kg	0.5 h	124.3 min	> 200 mg/kg	–	–	–	–
O=C(Cn1ccnc1)c1ccc2ccccc2c1 [NAFIMIDONE]	56 mg/kg	–	–	–	–	–	–	–
Cl.c1ccc(-c2ccccc2OCCn2ccnc2)cc1	15.5 mg/kg	–	–	320 mg/kg	–	1 h	252.1 min	–
O=C1NC(=O)C(c2ccccc2)(c2ccccc2)N1 [PHENYTOIN]	9.4 mg/kg	1 h	–	–	–	–	–	210 mg/kg
Cl.c1ccc(-c2cccc(OCCn3ccnc3)c2)cc1	20.5 mg/kg	4 h	334 min	> 200 mg/kg	–	–	–	–
CC(O)(Cn1ccnc1)c1ccc2c(c1)Cc1ccccc1-2 (centres undefined)	10 mg/kg	–	–	–	–	–	–	–

— ChEMBL document CHEMBL1123750, “Imidazole anticonvulsants: structure-activity relationships of [(biphenylyloxy)alkyl]imidazoles” (1987)
